Usually IC50 stands for the concentration that inhibits the measured activity by half. The ΔTm is the change in melting temperature against a reference sample.

Molecules are shown by their SMILES. Where only a bound is given, the exact number is not on record here.

Experiment [1] has as its system NCI-H460. Kind of experiment: Antiproliferative activity against human H460 cells after 72 hrs by MTT assay. The note with it: NCI-H460, 72 h. The class given is functional, cell-based. In outline:
(§1)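 Cells seeded on day 0 at 1–3 × 10⁴ cells/ml, density set by each line's doubling time. Compounds added in five 10-fold dilutions (10⁻⁸–10⁻⁴ M), freshly prepared on test day, with DMSO solvent control matched to working concentrations. Incubated 72 h, then MTT read-out of dehydrogenase activity in viable cells gives percentage of growth. Four parallel samples per point, three independent experiments.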

The subject of experiment [2] is MCF7. Kind of experiment: Antiproliferative activity against human MCF7 cells after 72 hrs by MTT assay. It counts as functional, cell-based. Particulars: MCF7, 72 h. In outline: as §1
In general terms: Tetrazolium dyes change colour on reduction, which living cells bring about.

Experiment [3] has as its system HeLa. The experiment in a line: Antiproliferative activity against human HeLa cells after 72 hrs by MTT assay. It counts as functional, cell-based. In outline: as §1
The nature of experiment [4]: Antiproliferative activity against human WI38 cells after 72 hrs by MTT assay. It counts as cell-based. The note with it: WI-38, 72 h. In outline: as §1
For experiment [5], the system named is DNA. The experiment in a line: Binding affinity to calf thymus DNA in sodium cacodylate buffer assessed as melting temperature at compound/DNA ratio 0.2 at pH 7. It counts as nucleic-acid assay. The note with it: Bos taurus. Summed up: (§2)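 ct-DNA dissolved in sodium cacodylate buffer (I = 0.05 mol dm⁻³, pH 7), sonicated, filtered, with concentration taken spectroscopically as phosphate. Absorbance at 260 nm followed against temperature, heating 1 °C/min. Ligand absorbance subtracted and scale normalized. Tm taken as transition midpoint from first-derivative maximum or tangent method. ΔTm = Tm(complex) − Tm(free DNA). Error ±0.5 °C.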

For experiment [6], the system named is MIA PaCa-2. Kind of experiment: Antiproliferative activity against human MIAPaCa2 cells after 72 hrs by MTT assay. It counts as functional, cell-based. Particulars: MIA PaCa-2, 72 h. In outline:
as §1

The subject of experiment [7] is DNA. The experiment in a line: Binding affinity to calf thymus DNA in sodium cacodylate buffer assessed as melting temperature at compound/DNA ratio 0.3 at pH 7. The note with it: Bos taurus. The class given is nucleic-acid assay. In outline: as §2
The test system of experiment [8] is DNA. Kind of experiment: Binding affinity to calf thymus DNA in sodium cacodylate buffer assessed as melting temperature at compound/DNA ratio 0.1 at pH 7. The class given is nucleic-acid assay. Particulars: Bos taurus. Summed up: as §2
Experiment [9] concerns DNA. The experiment in a line: Binding affinity to calf thymus DNA assessed as hypochromic effect by UV-vis spectra analysis. The class given is nucleic-acid assay. Details: concentration or dose not given beside the values. The note with it: Bos taurus.
Experiment [10] deals with SW-620. Kind of experiment: Antiproliferative activity against human SW620 cells after 72 hrs by MTT assay. The class given is functional, cell-based. Particulars: SW-620, 72 h. Summed up:
as §1

Experiment [11] concerns DNA. Kind of experiment: Binding affinity to calf thymus DNA assessed as relative fluorescence intensity by fluorescence emission spectra analysis relative to control. The note with it: Bos taurus. It counts as nucleic-acid assay. In outline:
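Fluorimetric titration: portions of ct-DNA (phosphate concentration determined spectroscopically; sonicated, filtered) added to compound in sodium cacodylate buffer pH 7.0, I = 0.05 mol dm-3; excitation 360–374 nm depending on compound to avoid inner filter effects, emission monitored at 400 nm; data corrected for dilution; fluorescence change expressed versus compound/ct-DNA ratio r.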

For experiment [12], the system named is DNA. Kind of experiment: Binding affinity to calf thymus DNA in sodium cacodylate buffer at compound/DNA ratio < 0.1 pH 7 by fluorimetric titration. It counts as nucleic-acid assay. Particulars: Bos taurus. Summed up: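 Compound solution in sodium cacodylate buffer (pH 7.0, I = 0.05 mol dm⁻³) titrated with portions of ct-DNA (6.31 × 10⁻³ mol dm⁻³), data corrected for dilution. Excitation at 360–374 nm, chosen per compound to avoid inner filter effects, with emission monitored at 400 nm. Ks and n obtained by non-linear least-squares Scatchard fitting of data at r < 0.1.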

Experiment [13] relates to DNA. Kind of experiment: Binding affinity to calf thymus DNA in sodium cacodylate buffer at compound/DNA ratio 0.5 pH 7 by fluorimetric titration. It counts as nucleic-acid assay. The note with it: Bos taurus.

On to `COC(=O)/C(=C/c1ccc(-c2nc3cc(C(=N)NC(C)C)ccc3[nH]2)s1)c1ccccc1`, for which the IC50 in [1] is 37 µM; in [2] it was 1000 nM; in [3], 30 µM; in experiment [4] it was > 100 µM; in experiment [6] it was 13 µM; in experiment [10], 62 µM. Besides, the ΔTm in experiment [5] amounted to 2.3 °C; in experiment [7] it was 2.7 °C; in [8], 1.7 °C. The Activity in experiment [9] came out at 18%. Besides, the Flu intensity in experiment [11] was determined as 232 a.u.
For the molecule `COC(=O)c1cc2sc(-c3nc4cc(C(=N)NC(C)C)ccc4[nH]3)cc2c2ccccc12`, the IC50 in experiment [1] came out at 24 µM; in experiment [2] it was 2000 nM; in experiment [3], 15 µM; in [4] it was 71 µM; in experiment [6], 16 µM; in experiment [10], 29 µM. Further, the log Ks in experiment [12] was 4.7. The ΔTm was determined as 4.9 °C in [5], 5.8 °C in experiment [7] and 3.9 °C in [8]. Moreover, in experiment [9], the Activity worked out at 15%. Also, the Flu intensity in experiment [11] is 916 a.u.
Regarding `COC(=O)/C(=C/c1ccc(-c2nc3cc(C(=N)NC(C)C)ccc3[nH]2)o1)c1ccccc1`, the concentration for half-maximal inhibition (IC50) came out at 13 µM in experiment [1]; 9000 nM in [2]; 17 µM in experiment [3]; 13 µM in experiment [4]; 19 µM in [6]; 14 µM in experiment [10]. Also, the shift in melting temperature (ΔTm) in [5], in [7] and in experiment [8] was 0 °C in each case. Further, the Activity in experiment [9] was 8%. Further, the Flu intensity in experiment [11] worked out at 147 a.u.
On to `COC(=O)c1cc2oc(-c3nc4cc(C(=N)NC(C)C)ccc4[nH]3)cc2c2ccccc12`, for which the IC50 is 18 µM in experiment [1]; 1000 nM in experiment [2]; 18 µM in experiment [3]; > 100 µM in experiment [4]; 21 µM in experiment [6]; 35 µM in experiment [10]. Moreover, in experiment [12], the log Ks stood at 4.2. The ΔTm in experiment [5] turned out to be 2.6 °C; in experiment [7] it was 3.8 °C; in experiment [8], 1.8 °C. Besides, in experiment [9], the Activity is 51%. In addition, in [11], the Flu intensity came out at 790 a.u.
For `CCOC(=O)/C(=C/c1ccc(-c2nc3cc(C(=N)NC(C)C)ccc3[nH]2)o1)c1ccc(C#N)cc1`, the IC50 in [1] was determined as 31 µM; in [2], 2000 nM; in experiment [3], 28 µM; in [4], 36 µM; in experiment [6], 21 µM; in experiment [10] it was 62 µM. Further, the results for the ΔTm in experiment [5], in experiment [7] and in [8] were 0.8 °C, 1.3 °C and 0.6 °C, respectively. In addition, the log Ks in experiment [13] worked out at 5.6. Further, in experiment [9], the Activity came out at 10%. The Flu intensity in experiment [11] worked out at 161 a.u.
For the molecule `CCOC(=O)c1cc2oc(-c3nc4cc(C(=N)NC(C)C)ccc4[nH]3)cc2c2cc(C#N)ccc12`, the IC50 was > 100 µM in experiment [1]; 6000 nM in experiment [2]; 72 µM in experiment [3]; > 100 µM in experiment [4]; 61 µM in experiment [6]; 85 µM in experiment [10]. The log Ks in [12] was determined as 5. The ΔTm is 1.4 °C in [5], 1.6 °C in experiment [7] and 1 °C in experiment [8]. The Activity in experiment [9] was determined as 10%. Besides, the Flu intensity in experiment [11] came out at 282 a.u.
